From ChEMBL document CHEMBL5154895, “Mechanistic Studies and In Vivo Efficacy of an Oxadiazole-Containing Antibiotic” (J Med Chem, 2022)
Converted amounts (≈) assume the structure as drawn. The source made the active and inactive calls. The calls are words filed in the database; no cut-off is given here.

Legend:
Staphylococcus aureus [1] = assay: Downregulation of NarG protein expression in Staphylococcus aureus assessed as log2 of fold change in protein level measured after 2 hrs by LC-MS/MS analysis relative to control; type: functional
How it was run: (§1)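 S. aureus ATCC 25923 at OD600 0.6 was treated with compound or DMSO for 2 h at 37 °C, normalised to OD600 1.1, and washed in PBS. Cells were pressure-lysed in 100 mM ammonium bicarbonate, then acetone-precipitated, reduced with DTT, alkylated with iodoacetamide, and digested with trypsin/Lys-C. Peptides were desalted and run on LC-MS/MS. Label-free quantitation used proteins present in all 3 samples, filtered at p<0.05 against DMSO.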

Staphylococcus aureus [2] = assay: Upregulation of haptoglobin-binding heme uptake protein HarA expression in Staphylococcus aureus measured after 2 hrs by LC-MS/MS analysis; type: functional
How it was run: (§2)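 S. aureus ATCC 25923 at OD600 0.6 exposed to compound or DMSO control for 2 h at 37°C, normalized to OD600 1.1 and PBS-washed. Cells were pressure-cycling lysed in 100 mM ammonium bicarbonate, and 50 μg protein was acetone-precipitated, reduced and alkylated, then Trypsin/Lys-C digested and C18-desalted. About 1 μg peptides went to LC-MS/MS. Label-free quantitation kept proteins present in all 3 samples, filtered at p <0.05.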

Staphylococcus aureus [3] = assay: Upregulation of GpmA protein expression in Staphylococcus aureus assessed as log2 of fold change in protein level measured after 2 hrs by LC-MS/MS analysis relative to control; type: functional; how it was run: as §2
Staphylococcus aureus [4] = assay: Downregulation of peptidase protein expression in Staphylococcus aureus measured after 2 hrs by LC-MS/MS analysis; type: functional; how it was run: as §2
Staphylococcus aureus [5] = assay: Downregulation of protein EssC expression in Staphylococcus aureus measured after 2 hrs by LC-MS/MS analysis; type: functional; how it was run: as §2
Staphylococcus aureus [6] = assay: Downregulation of LipA protein expression in Staphylococcus aureus assessed as log2 of fold change in protein level measured after 2 hrs by LC-MS/MS analysis relative to control; type: functional; how it was run: as §1
Staphylococcus aureus [7] = assay: Antibacterial activity against Staphylococcus aureus ATCC 25923 assessed as inhibition of bacterial growth incubated for 18 to 20 hrs by broth microdilution method; type: functional; details: time 18-20 hrs
How it was run: (§3)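 Broth microdilution per CLSI. Inoculum at 0.5 McFarland, diluted in cation-adjusted Mueller Hinton broth to about 5 × 10^5 CFU/mL. Serial compound dilutions incubated aerobically at 37° C for 18–20 hours. MIC taken as the lowest concentration completely inhibiting visible growth.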

Listeria monocytogenes = assay: Antibacterial activity against Listeria monocytogenes ATCC 19111 assessed as inhibition of bacterial growth incubated for 18 to 20 hrs by broth microdilution method; type: functional; details: time 18-20 hrs
How it was run: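 Broth microdilution with a 0.5 McFarland inoculum diluted in tryptic soy broth to about 5 × 10^5 CFU/mL. Serial compound dilutions incubated aerobically at 37° C for 18–20 hours. MIC read visually as the lowest concentration with no growth.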

Staphylococcus aureus [8] = assay: Downregulation of DapE protein expression in Staphylococcus aureus assessed as log2 of fold change in protein level measured after 2 hrs by LC-MS/MS analysis relative to control; type: functional; how it was run: as §1
Staphylococcus aureus [9] = assay: Upregulation of IsdI protein expression in Staphylococcus aureus assessed as log2 of fold change in protein level measured after 2 hrs by LC-MS/MS analysis relative to control; type: functional; how it was run: as §2
Staphylococcus aureus [10] = assay: Upregulation of siderophore biosynthesis protein SbnC expression in Staphylococcus aureus measured after 2 hrs by LC-MS/MS analysis; type: functional; how it was run: as §2
Staphylococcus aureus [11] = assay: Antibacterial activity against methicillin-sensitive Staphylococcus aureus ATCC 6538 assessed as inhibition of bacterial growth incubated for 18 to 20 hrs by broth microdilution method; type: functional; details: time 18-20 hrs
How it was run: (§4)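 Broth microdilution per CLSI. Inoculum was set to 0.5 McFarland and diluted in CAMHB to about 5×10^5 CFU/mL. Serial dilutions of agent were incubated aerobically at 37 °C for 18–20 h. MIC was read visually as the lowest concentration with complete growth inhibition.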

Staphylococcus aureus [12] = assay: Antibacterial activity against methicillin-resistant Staphylococcus aureus NRS 385 assessed as inhibition of bacterial growth incubated for 18 to 20 hrs by broth microdilution method; type: functional; details: time 18-20 hrs; how it was run: as §4
Staphylococcus aureus [13] = assay: Downregulation of peptide ABC transporter permease protein expression in Staphylococcus aureus measured after 2 hrs by LC-MS/MS analysis; type: functional; how it was run: as §2
Staphylococcus aureus [14] = assay: Downregulation of DNA recombination protein RecF expression in Staphylococcus aureus measured after 2 hrs by LC-MS/MS analysis; type: functional; how it was run: as §1
[15] = test system: Staphylococcus epidermidis; assay: Antibacterial activity against Staphylococcus epidermidis NRS 101 assessed as inhibition of bacterial growth incubated for 18 to 20 hrs by broth microdilution method; type: functional; details: time 18-20 hrs; how it was run: as §3
HaCaT = assay: Cytotoxicity against human HaCaT cells assessed as reduction in cell viability measured upto 64 ug/ml incubated for 2 hrs by MTS assay; type: toxicity, cell-based; details: dose < 64 µg/ml
How it was run: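 Human keratinocytes exposed to compound at 16, 32, 64 and 128 μg/mL in sextuplicate for 2 hours at 37 °C with 5% CO2. DMSO served as the baseline control. MTS reagent added, then 3 h further incubation, and absorbance read at OD490.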

Streptococcus pneumoniae = assay: Antibacterial activity against […] ATCC 700677 assessed as inhibition of bacterial growth incubated for 18 to 20 hrs by broth microdilution method; type: functional; details: time 18-20 hrs
How it was run: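 Broth microdilution per CLSI. S. pneumoniae was diluted to about 5×10^5 CFU/mL in TSB and incubated with serial dilutions of agent at 37 °C for 18–20 h under 5% CO2. MIC was read visually as the lowest concentration completely inhibiting growth.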

Staphylococcus aureus [16] = assay: Downregulation of PyrF protein expression in Staphylococcus aureus assessed as log2 of fold change in protein level measured after 2 hrs by LC-MS/MS analysis relative to control; type: functional; how it was run: as §1
Staphylococcus aureus [17] = assay: Upregulation of glycine cleavage system protein H expression in Staphylococcus aureus measured after 2 hrs by LC-MS/MS analysis; type: functional; how it was run: as §2
Staphylococcus aureus [18] = assay: Downregulation of 50S rRNA methyltransferase protein expression in Staphylococcus aureus measured after 2 hrs by LC-MS/MS analysis; type: functional; how it was run: as §1
Staphylococcus aureus [19] = assay: Upregulation of dihydroxyacetone kinase subunit L expression in Staphylococcus aureus measured after 2 hrs by LC-MS/MS analysis; type: functional; how it was run: as §2
Staphylococcus aureus [20] = assay: Downregulation of membrane protein expression in Staphylococcus aureus measured after 2 hrs by LC-MS/MS analysis; type: functional; how it was run: as §2
Staphylococcus aureus [21] = assay: Downregulation of LukS-PV protein expression in Staphylococcus aureus assessed as log2 of fold change in protein level measured after 2 hrs by LC-MS/MS analysis relative to control; type: functional; how it was run: as §1
Staphylococcus aureus [22] = assay: Downregulation of MAP domain-containing protein expression in Staphylococcus aureus measured after 2 hrs by LC-MS/MS analysis; type: functional; how it was run: as §1
Staphylococcus aureus [23] = assay: Upregulation of Bsh protein expression in Staphylococcus aureus assessed as log2 of fold change in protein level measured after 2 hrs by LC-MS/MS analysis relative to control; type: functional; how it was run: as §2
[24] = Toxicity in Balb/c mouse infected with methicillin-resistant Staphylococcus aureus USA300 assessed as chronic inflammatory response administered topically twice daily 2 days post infection and measured after 5 days post compound treatment by H and E staining based histopathological analysis; details: in vivo, topical_or_ocular, 120 h, time 5 day
How it was run: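 MRSA USA300-infected punch wounds in mice, n=5. Topical 2% agent or petroleum jelly vehicle twice daily from day 2 for 5 days. The left wound was formalin-fixed, cut into 4-μm sections and H&E-stained. Whole slides were scanned and assessed by a board-certified veterinary pathologist for necrosis, inflammation, haemorrhage and related features.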

For `CC1CC(C)CN(S(=O)(=O)c2ccc(C(=O)Nc3nnc(-c4ccc(C(F)(F)F)cc4)o3)cc2)C1` (configuration not stated), the log2FC (Staphylococcus aureus [1]) was -2, the Activity (Staphylococcus aureus [2]) was “Active” and the log2FC (Staphylococcus aureus [3]) was 2.2. For the same compound, the Activity (Staphylococcus aureus [4]) was “Active”, the Activity (Staphylococcus aureus [5]) was “Active” and the log2FC (Staphylococcus aureus [6]) was -2. For the same compound, the MIC (Staphylococcus aureus [7]) was 0.25 µg/mL (≈ 0.492 µM), the MIC (Listeria monocytogenes) was 0.06 µg/mL (≈ 0.118 µM) and the log2FC (Staphylococcus aureus [8]) was -3.3. For the same compound, the log2FC (Staphylococcus aureus [9]) was 3.2, the Activity (Staphylococcus aureus [10]) was “Active” and the MIC (Staphylococcus aureus [11]) was 0.25 µg/mL (≈ 0.492 µM). For the same compound, the MIC (Staphylococcus aureus [12]) was 0.25 µg/mL (≈ 0.492 µM), the Activity (Staphylococcus aureus [13]) was “Active” and the Activity (Staphylococcus aureus [14]) was “Active”. For the same compound, the MIC [15] was 0.25 µg/mL (≈ 0.492 µM), the Activity (HaCaT) was “Non-Toxic” and the MIC (Streptococcus pneumoniae) was 0.06 µg/mL (≈ 0.118 µM). For the same compound, the log2FC (Staphylococcus aureus [16]) was -2.2, the Activity (Staphylococcus aureus [17]) was “Active” and the Activity (Staphylococcus aureus [18]) was “Active”. For the same compound, the Activity (Staphylococcus aureus [19]) was “Active”, the Activity (Staphylococcus aureus [20]) was “Active” and the log2FC (Staphylococcus aureus [21]) was -3.7. For the same compound, the Activity (Staphylococcus aureus [22]) was “Active”, the log2FC (Staphylococcus aureus [23]) was 3.6 and the Activity [24] was “Toxic”.
